Experimental data from the EternaBench riboswitch data.

Test system: MS2 coat protein
Assay: apparent Kd, MS2 coat protein; higher = weaker binding; RNA-MaP array; FMN 200 µM where present
Summary of the method: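 Stalled E. coli RNA polymerase transcribed the designs on Illumina sequencing-chip clusters. SNAP-549-labelled MS2 coat protein was titrated from 0.7 or 1.5 nM, doubling to 3 µM, without and then with constant ligand, in 100 mM Tris-HCl pH 7.5, 80 mM KCl, 4 mM MgCl2, BSA, DTT, yeast tRNA and Tween-20. Per-cluster binding curves were fitted to green signal normalised to red-channel RNA signal and control-cluster median Fmax. The apparent Kd is the median of the filtered fits.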

[1] = designed as: OFF switch for flavin mononucleotide, no ligand
[2] = ligand present: flavin mononucleotide, designed as: OFF switch for flavin mononucleotide
[3] = designed as: ON switch for flavin mononucleotide, no ligand
[4] = ligand present: flavin mononucleotide, designed as: ON switch for flavin mononucleotide

Sequence	apparent Kd [1] [nM]	apparent Kd [2] [nM]	apparent Kd [3] [nM]	apparent Kd [4] [nM]
UGCCGUUUAGGAUAUACAUGAGGAUCACCCAUGUGACAAACAUAUUUUACAAAACCAUGUAGAAGGAAACGGCA	97.4	468	–	–
UGCGCUGAGGGAGGAUAUGACAUGAGGAUCACCCAUGUGGUAGGUUUCUUGUCAGAAGGCCCGCAUGUACCGAAUUAGGUUCGU	112	18.3	–	–
UGCGUGGUCACAGGAUAUGCAAGAUAAACUUUAGCAGAAGGGUGAUCAAUUAGCUCAAUACCACAUGAGGAUCACCCAUGUCUA	–	–	62.9	314
UGCUGGCGAGGAUAUGCUCGGGAUGCUAGUCGCGCGGUUGCACAUGAGGAUCACCCAUGUAGAAGGUGUCUGUG	170	169	–	–
UGGAACUAGGGAGGAUAUGGGAAGAUACAUGAGGAUCACCCAUGUUUAAGAAUGCCGAGAGGCAACUAGAAGGCCCUAGUACCU	–	–	454	20.3
UGGACUGGGCAGAAGGGACAUGAGGAUCACCCAUGUCUUGGGCUACUUCAGUCAGGAUAUGCCCAUUAAAUAUCCGUGCAUCAA	14.9	73.3	–	–
UGGAUGGUAUGAGGAUAUGCGCGCGAAACGCGCGCAGAAGGCGUGUCAAUAGACAUGAGGAUCACCCAUGUACUAUCCAUCCAA	–	–	85.2	9.82
UGGUACAUCGGAGGAUAUCAUGUAGAGACAUGAGGAUCACCCAUGUCGAUGGAGACAUCGGAGAUUGAGAAGGCCGAUGUACCU	–	–	109	22.2
UGGUACAUGGGAGGAUAUCCUCAAGAGACAUGAGGAUCACCCAUGUAUUAUAAGCCGAAAGGCAUGGAGAAGGCCCAUGUACCU	–	–	75.4	19.5
UGGUACAUGGGAGGAUAUGGGUUGAUAACAUGAGGAUCACCCAUGUUAAAUAAGCCGAGAGGCUACUAGAAGGCUCAUGUACCU	–	–	327	10.4
UGGUACUAGGGAGGAUAUGGGAAGAUACAUGAGGAUCACCCAUGUUUAAGAAUGCCGAGAGGCAACUAGAAGGCCCGAGUACCU	–	–	456	21.6
UGGUACUAGGGAGGAUAUGGGAAGAUACAUGAGGAUCACCCAUGUUUAAGAAUGCCGAGAGGCAACUAGAAGGCCCUAGUAGCU	–	–	539	19.9
UGGUACUAGGGAGGAUAUGGGAAGAUACAUGAGGAUCACCCAUGUUUAAGAAUGCCGAGAGGCAAGUAGAAGGCCCUAGUACCU	–	–	781	97.5
UGGUACUAGGGAGGAUAUGGGAAGAUACAUGAGGAUCACCCAUGUUUAAGAAUGCCGAGAGGCAAUUAGAAGGCCCUAGUACCU	–	–	983	148
UGGUACUAGGGAGGAUAUGGGAAGAUACAUGAGGAUCACCCAUGUUUAAGAGUGCCGAGAGGCAACUAGAAGGCCCUAGUACCU	–	–	1030	83
UGGUACUAGGGAGGAUAUGGGAAGAUACAUGAGGAUCACCCAUGUUUCAGAAUGCCGAGAGGCAACUAGAAGGCCCUAGUACCU	–	–	59.7	6.38
UGGUACUAGGGAGGAUAUGGGAAGAUACAUGAGGAUCACCCAUGUUUUAGAAUGCCGAGAGGCAACUAGAAGGCCCUAGUACCU	–	–	1110	74.5
UGGUCAUCAUCAGGAUAUUAACAUGGGCUACAUUAAGAAGGGAUAGUGAGAUACGAACUGAACGCACAUGAGGAUCACCCAUGU	–	–	39.6	26.5
UGGUCAUGAUCAGGAUAUUAACAUGGGCUACAUUAAGAAGGGAUAGUGAGAUGCGAACUGAACGACAUGAGGAUCACCCAUGUA	–	–	51.9	35.8
UGGUCCUGAGGAUAUGCACCUCAAGUUAUCGUUCACCAUGCACAUGAGGAUCACCCAUGUAGAAGGUAGGAUCG	18.8	16.6	–	–
UGGUGGAAGCAGGAUAUGCUUGUUUUAUUGAUUGCAGAAGGGCUAACAUGAGGAUCACCCAUGUAAGAGGUGUU	428	196	–	–
UGGUGUGAAGGAUAUACAUGAGGAUCACCCAUGUAUGAGGUGGAGGUUGAGGUGGAGGGUAGAAGGUCAGGUGG	27.3	27	–	–
UGUAACCGAGGAUAUACAUGAGGAUCACCCAUGUAAUGUAGUAUAGUGUAUGUGAGGUGUAGAAGGUGGGAUGU	75.6	71.6	–	–
UGUAAUUAGUAAGGAUAUACUAGUGAUUAGCUUGUAGAAGGUACAGUCUUAUGUAUAACAAAUUAACAUGAGGAUCACCCAUGU	–	–	10.2	8.74
UGUACUAUAAGGUUAAUUGUAUAUUGAGAAGGCAUUCACAUGAGGAUCACCCAUGUAACAUGGGAUGAGGAUAUCAAUUUGUAC	–	–	197	33.4
UGUAUGGACAGAGGAUAUACCGAUAGGAGAUACUAUCGACUAGUCCUCACAUGAGGAUCACCCAUGUAGAAGGCUGUCCAUACU	25.2	179	–	–
UGUAUUAAUGGAGGAUAUCGAUAUCAAACAUGAGGAUCACCCAUGUUGAGGAUCACCCAUGUCCAUGAGAAGGCUGGCGUACGU	–	–	45.4	40.9

Sequence	apparent Kd [1] [nM]	apparent Kd [2] [nM]	apparent Kd [3] [nM]	apparent Kd [4] [nM]
UGUCAUAUAUAGAAGGGUAGUAGGGAUUUACAUGAGGAUCACCCAUGUAUUAUAGGAUAUGUGUAUAGUUUUUAUUCAAGUAUA	28.7	17.9	–	–
UGUCAUAUAUAGAAGGGUAGUAGGGUUUUACAUGAGGAUCACCCAUGUAUUAUAGGAUAUGUGUAUAGUUUUUAUUCAAGUAUA	32.8	25.4	–	–
UGUCAUUUACAGAAGGGUAGUUGGGUUUUACAUGAGGAUCACCCAUGUUUUACAGGAUAUGUGUUUUGUUAAUAUUAAAGUUCA	72.9	113	–	–
UGUCCACAUGAGGAUCACCCAUGUCAGGAGGUGACAGGAUAUUGCGAAAAAAAAAAAAAGCAAGAAGGGUCUGAUU	–	–	244	89.5
UGUCGGAGAAGAGGAUAUUACAUGAGGAUCACCCAUGUAUGAACCAAUAGCUGGAAACAGCAAUGUAAGAAGGCUGCUCCGACA	5.32	23.1	–	–
UGUCGGAGCAGAGGAUAUAACAUGAGGAUCACCCAUGUAAUAAGAUCAAGCUGGAAACAGCAAUGUUAGAAGGCUGCUCCGACA	219	1010	–	–
UGUCGGAGCAGAGGAUAUACAUGAGGAUCACCCAUGUAAUAAAGUGAAGCCUGGAAACAGGCAAUGUAGAAGGCUGCUCCGACA	29.9	249	–	–
UGUCGGAGCAGAGGAUAUAUACAUGAGGAUCACCCAUGUAAAUGAAUGAGCUGGAAACAGCAAGUAUAGAAGGCUGCUCCGACA	–	16.5	–	–
UGUCGGAGCAGAGGAUAUUACAUGAGGAUCACCCAUGUAUGAACCAAUAGCAGGAAACAGCAAUGUAAGAAGGCUGCUCCGACA	10.3	77.4	–	–
UGUCGGAGCAGAGGAUAUUACAUGAGGAUCACCCAUGUAUGAACCAAUAGCCGGAAACAGCAAUGUAAGAAGGCUGCUCCGACA	4.64	6.88	–	–
UGUCGGAGCAGAGGAUAUUACAUGAGGAUCACCCAUGUAUGAACCAAUAGCGGGAAACAGCAAUGUAAGAAGGCUGCUCCGACA	34.6	140	–	–
UGUCGGAGCAGAGGAUAUUACAUGAGGAUCACCCAUGUAUGAACCAAUAGCUGGAAACAGCAACGUAAGAAGGCUGCUCCGACA	6.75	47.2	–	–
UGUCGGAGCAGAGGAUAUUACAUGAGGAUCACCCAUGUAUGAACCAAUAGCUGGAAACAGCAAUGUAAGAAGGCUGCUCCUACA	12.5	147	–	–
UGUCGGAGCAGAGGAUAUUACAUGAGGAUCACCCAUGUAUGAACCAAUAGCUGGAAACAGCAGUGUAAGAAGGCUGCUCCGACA	12.5	143	–	–
UGUCGGAGCAGAGGAUAUUACAUGAGGAUCACCCAUGUAUGAACCAAUAGCUGGAUACAGCAAUGUAAGAAGGCUGCUCCGACA	9.16	89.2	–	–
UGUCGGAGCAGAGGAUAUUACAUGAGGAUCACCCAUGUAUGAAUCAAUAGCUGGAAACAGCAAUGUAAGAAGGCUGCUCCGACA	7.86	26.6	–	–
UGUCGGAGCAGAGGAUAUUACAUGAGGAUCACCCAUGUGGAAAAACCAAGCUGGAAACAGCAAUGUAAGAAGGCUGCUCCGACA	487	804	–	–
UGUCGGAGCUGAGGAUAUUACAUGAGGAUCACCCAUGUAUGAACCAAUAGCUGGAAACAGCAAUGUAAGAAGGCUGCUCCGACA	5.65	34.1	–	–
UGUCUCAGAGGAUAUACAGGUGUAGAUCCUUUAGACCCUUGACAUGAGGAUCACCCAUGUAGAAGGCUGCAGAC	69.4	26.4	–	–
UGUGCGUAUGUGAGGAUAUGCUGGUCCUUGGAUCGGCAGAAGGCACAUGAGGAUCACCCAUGUGGUGUCGUUCU	389	24.8	–	–
UGUGCGUUGAUCUUAGAUCGGAGUACAUGAGGAUCACCCAUGUAGGAUAUUCAAAGACGCAGAUAGAAGAAGGACAUAGGUUUC	7.85	11.6	–	–
UGUGCGUUGAUCUUCGAUCGGAGUACAUGAGGAUCACCCAUGUAGGAUAUUCAAAGACGCAGAUAGGAGAAGGACAUCGGAUUA	9.63	8.83	–	–
UGUGCUAUGUAGAAGGCAGAUCUGAUUCAGAUCUGAGGAUAUACAUGAGGAUCACCCAUGUUAUGCACCAGCACGAGAGUGCAG	9.17	24	–	–
UGUGGGUGAUCAGGAUAUCCGUAUACAUGAGGAUCACCCAUGUCCUUGCUCAGCCGGGUAAGUUUGGAGAAGGGAUCAUCAAAU	–	–	357	32.1
UGUGUGUGACAGGAUAUGCUGGUUGUGAGACGGGUAGAAGGGUCUACAUGAGGAUCACCCAUGUGGCCGGUUGG	23.1	20.6	–	–
UGUGUGUGUGCAGGAUAUUUAAGAAGAACAUGAGGAUCACCCAUGUGAGGAUCACCCAUGUAAAAGGAGAAGGGCAGUGUGUGU	754	728	–	–
UGUGUUAUCGGAGGAUAUCGAUAUCAAACAUGAGGAUCACCCAUGUUGAGGAUCACACAUGUCCACGAGAAGGCCGACGUAGUG	–	–	7.12	7.23
